Bioassay records from PubChem.
FAS TE block = FAS thioesterase domain inhibitors, primary screen, biochemical, fluorescence intensity, uHTS. recombinant FAS-TE, OMFH fluorogenic substrate, fluorescence endpoint. AID 602261, 2012. inhibition, % at 15 µM. actives 0.67% (n = 360,000). Fatty acid synthase (Homo sapiens), P49327;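 active means compounds whose normalised, plate-corrected inhibition of enzyme fluorescence in the single-dose primary screen is 50% or more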
RanGTP-Imp inh = inhibitors of RanGTP-importin-beta interaction, primary screen, biochemical, FRET, CFP-Ran, YFP-importin-beta, homogeneous; Ran GTPase (GTP-bound) - importin-beta complex; cell-free CFP-Ran/YFP-importin-beta FRET ratio; inhibition, % (test concentration not listed); actives 1.1% (n = 300,000); AID 2216, 2009;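 active means more than half of the replicate wells show a fall in the fluorescence ratio signal beyond about 16%, limit read from the data, passing the limit was not always enough; inconclusive means exactly half of the replicate wells pass the set limit; inactive means fewer than half of replicates pass the limit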
m-calpain inh = inhibitors of pig calpain II, primary screen, biochemical, fluorogenic peptide substrate, 1536-well; purified calpain II, 30 min; inhibition, % at 16 µM; actives 0.37% (n = 220,000); AID 1236, 2008;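 active means inhibition above about 50%, limit read from the data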
Runt-CBFb FRET = inhibitors of RUNX1 Runt–CBFb binding, primary screen, biochemical, FRET, Cerulean-Runt, Venus-CBFb, uHTS; Runt-related transcription factor 1 (Homo sapiens) + Core-binding factor subunit beta …; actives 0.46% (n = 220,000); AID 1496, 2009; inhibition, % at 20 µM; Cerulean-Runt/Venus-CBFb FRET ratio 530/480, 1 h;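 active means inhibition over about 50% at 20 µM in the single-dose screen, limit read from the data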
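test system = Cerulean-Runt domain fusion protein, energy donor | probe or stimulus = Venus-CBFb binding partner, 100 nM | incubation = two 1 h room-temperature incubations shielded from light | detection = fluorescence energy transfer, 422 nm excitation, 530/480 nm emission | measure = loss of energy transfer signal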
Runt-SMMHC FRET = inhibitors of RUNX1 Runt–CBFb-SMMHC binding, primary screen, biochemical, FRET, Cerulean-Runt, Venus-CBFb-SMMHC, uHTS; Cerulean-Runt/Venus-CBFb-SMMHC FRET ratio 530/480, 1 h; Runt-related transcription factor 1 (Homo sapiens) + Core-binding factor subunit beta …; AID 1434, 2008; actives 0.74% (n = 220,000); inhibition, % at 20 µM;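 active means mean inhibition across duplicate retests at 20 µM reaching about 50%, limit read from the data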;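 further: inhibitors lower the FRET ratio by blocking Runt binding to CBFb-SMMHC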
YIC counter = YIC intramolecular FRET probe signal interference, dose response, counter-screen for RanGTP-importin-beta inhibitor project, biochemical, fluorescence FRET | shares compounds with RanGTP-Imp inh | Purified YIC probe, intramolecular FRET ratio YFP/CFP | IC50, µM | actives 40% (n = 1,000);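 active means fitted half-maximal inhibitory concentration no more than tenfold above the top dose tested; inconclusive means flat fit with 30 to 70% activity, or poor fit; inactive means half-maximal concentration beyond tenfold above the top dose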
FAS-TE inh conf = FAS thioesterase domain inhibitors, confirmation, biochemical, fluorescence intensity, single concentration | inhibition, % at 15 µM | shares compounds with FAS TE block | actives 45% (n = 2,300) | recombinant FAS-TE, OMFH fluorogenic substrate | AID 624325, 2012;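 active means compounds inhibiting the enzyme by at least 50% at 15 µM in any one of the replicates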
Hits are given with their value; - = inactive; ? = inconclusive; . = not tested or not shown. Most compounds without a hit are left out; they make up all but 2.1% or so of the library.

SMILES	FAS TE block	RanGTP-Imp inh	m-calpain inh	Runt-CBFb FRET	Runt-SMMHC FRET	FAS-TE inh conf	others
CCCCNC(=O)c1c(N)n(Cc2ccc3c(c2)OCO3)c2nc3ccccc3nc12	-	32	-	-	-	.	YIC counter=3.1
COC(=O)C1=C(c2ccc(OC)c(OC)c2)C[C@@H]2CC[C@H]1N2C(=O)NCCc1ccccc1	-	.	.	.	.	.
O=c1[nH]c2ccccc2n1CCCN1CCC(n2c(=O)[nH]c3cc(Cl)ccc32)CC1	-	-	-	-	-	.
CC(=O)NC(Cc1ccc(N(CCCl)CCCl)cc1)C(=O)NCC(=O)NCC(=O)O (stereo unspecified)	-	-	-	-	-	.
COC(=O)C1=C(c2ccc(C(C)=O)cc2)C[C@@H]2CC[C@H]1N2C(=O)NCc1ccc2c(c1)OCO2	-	.	.	.	.	.
O=C(Nc1cccc(OC(=O)N2CCCCC2)c1)N1CCCCC1	-	21	-	-	-	.	YIC counter=-
COc1ccc(CN2CCCC(C(=O)c3sccc3C)C2)cc1O (stereo unspecified)	-	-	-	-	-	.
CC[C@@H](O)C[C@H]1CCC[C@@]2(C[C@@H]3OC(=O)/C=C/[C@@](C)(O)[C@@H](O)[C@H](C)[C@@H](O)[C@H](OC4CCC(N(C)C)C(C)O4)[C@@H](O)[C@](C)(O)CCCCC/C=C/[C@@H]4CC(C)(C)O[C@@]4(O)C[C@H](O2)[C@H]3C)O1 (stereo partly specified)	-	.	.	.	.	.
Cc1cc(C=C(C#N)C#N)ccc1N1CCCC1	-	31	-	-	-	.	YIC counter=-
CC(C)CCn1c(=O)c(C(=O)NCc2ccc3c(c2)OCO3)c(O)c2ccccc21	-	-	.	.	.	.
O=c1[nH]c2ccccc2n1C1CCN(C(c2ccnc3ccccc23)c2nnnn2-c2ccc3c(c2)OCCO3)CC1 (stereo unspecified)	-	.	.	.	.	.
O=C(Nc1cccc(OC(=O)N2CCOCC2)c1)N1CCOCC1	-	-	-	-	-	.
O=Cc1cn(Cc2cccc([N+](=O)[O-])c2)c2ccccc12	55	-	-	-	-	59
CCOC(=O)[C@]12Cc3cc(C)ccc3[C@H]1N(C(C)C)C(=O)c1ccccc12	57	.	.	.	.	-
Cc1ccc2nc(-c3ccc(CN4CCC(n5c(=O)[nH]c6ccccc65)CC4)cc3)c(-c3ccccc3)nc2c1	72	.	.	.	.	-
CCC(c1nnnn1Cc1ccccc1)N1CCC(n2c(=O)[nH]c3ccccc32)CC1 (stereo unspecified)	-	.	.	.	.	.
CN1CC2=CC(O)CC3Oc4c(O)ccc(c4[C@]23C)C1 (stereo partly specified)	-	26	.	.	.	.	YIC counter=-
CCOC(=O)[C@]12Cc3cc(C)ccc3[C@H]1N(Cc1ccccc1)C(=O)c1ccccc12	-	.	.	.	.	.
COc1ccc(CCn2c(O)c(C=Nc3ccccc3F)c(=O)[nH]c2=O)cc1OC	-	?	-	-	-	.
CC(C)OC(=O)c1c(N)n(CC2CCCO2)c2nc3ccccc3nc12 (stereo unspecified)	-	24	-	72	92	.	YIC counter=20
O=C1NCN(c2ccccc2)C12CCN(C(c1cccs1)c1nnnn1Cc1ccccc1)CC2 (stereo unspecified)	-	.	.	.	.	.
COc1cccc(C(c2nnnn2-c2c(C)cccc2C)N2CCC(n3c(=O)[nH]c4ccccc43)CC2)c1OC (stereo unspecified)	82	.	.	.	.	-
Cc1cccc(C)c1-n1nnnc1C(CCc1ccccc1)N1CCC(n2c(=O)[nH]c3ccccc32)CC1 (stereo unspecified)	54	.	.	.	.	-
O=C(Cc1ccccc1)N1CCN(Cc2ccc(F)cc2)CC1	-	-	.	.	.	.
CCC(=NCC1CCCO1)c1c(O)n(-c2ccc(OC)cc2)c(=O)[nH]c1=O (stereo unspecified)	-	-	-	-	-	.
SMILES	FAS TE block	RanGTP-Imp inh	m-calpain inh	Runt-CBFb FRET	Runt-SMMHC FRET	FAS-TE inh conf	others
CCOC(=O)[C@]12Cc3cc(OC)ccc3[C@H]1N(C1CCCCC1)C(=O)c1cc(OC)ccc12	62	.	.	.	.	-
CCOC(=O)[C@]12Cc3cc(C)ccc3[C@H]1N(CCC(=O)OC)C(=O)c1cc(OC)ccc12	-	.	.	.	.	.
O=c1[nH]c2ccccc2n1C1CCN(C(CCc2ccccc2)c2nnnn2-c2ccc3c(c2)OCCO3)CC1 (stereo unspecified)	89	.	.	.	.	-
COc1ccc(-n2nnnc2C(c2ccccc2OC(F)(F)F)N2CCC(n3c(=O)[nH]c4ccccc43)CC2)cc1 (stereo unspecified)	60	.	.	.	.	-
CCOC(=O)[C@]12Cc3cc(C)ccc3[C@H]1N(C1CCCCC1)C(=O)c1cc(OC)ccc12	85	.	.	.	.	40
Nc1nonc1C(=O)N/N=C/c1ccc([N+](=O)[O-])o1	-	-	-	-	-	.
Cc1cccc(Cn2cc(C=O)c3ccccc32)c1	-	-	.	.	.	.
C=CCN1CCc2cccc3c2[C@H]1Cc1ccc(O)c(O)c1-3	-	19	.	.	.	.	YIC counter=-
CCC(c1nnnn1-c1ccc(OC)cc1)N1CCC(n2c(=O)[nH]c3ccccc32)CC1 (stereo unspecified)	-	.	.	.	.	.
CCN1/C(=C\C=C\C2=[N+](CC)c3ccccc3C2(C)C)C(C)(C)c2ccccc21	-	27	-	-	-	.	YIC counter=30
COc1ccc([N+](=O)[O-])cc1N=Cc1c(O)n(CCc2ccccc2)c(=O)n(C(C)C)c1=O	72	-	-	-	-	-
Cn1c(O)c(/C=N/N2CCOCC2)c(=O)n(C)c1=S	-	-	-	-	-	.
O=C(N[C@H]1CP(=O)(Oc2ccccc2)O[C@H](COCc2ccccc2)[C@H]1O)C(Cl)(Cl)Cl (stereo partly specified)	-	-	-	-	-	.
CC(=O)N1CN2CN(C(C)=O)CC(C(=O)c3ccc([N+](=O)[O-])cc3)(C2)C1	-	-	-	-	-	.
CC(=O)N1CN2CN(C(C)=O)CC(C(=O)c3ccccc3)(C2)C1	-	21	-	-	-	.	YIC counter=-
COc1ccc(C(c2nnnn2-c2ccc3c(c2)OCCO3)N2CCC(n3c(=O)[nH]c4ccccc43)CC2)cc1 (stereo unspecified)	54	.	.	.	.	-
